One block for each compound: values may come before it.
Tests used:
[1] = biological target: Vascular endothelial growth factor receptor 2 (Homo sapiens, UniProt P35968); experiment: Inhibition of VEGFR2
Procedure, shortened: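 GST-fused VEGFR-2/KDR catalytic domain from baculovirus-infected Sf9 cells, glutathione-agarose purified, 5 nM. Buffer: 60 mM Hepes pH 7.5, 3 mM MgCl2, 3 mM MnCl2, 1.2 mM β-mercaptoethanol, 0.1 mg/mL BSA, 3 µM vanadate. Mg-ATP at 2× Km. Enzyme, inhibitor and ATP were first combined for 4 min on ice. Reaction ran on immobilized poly(Glu4,Tyr) at 30 °C for 10 min and was stopped with EDTA. DELFIA Eu-anti-phosphotyrosine read-out. Seven concentrations in triplicate; IC50 from a 4-parameter fit.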

HCT-116 = experiment: Antitumor activity against human HCT116 cells by MTT assay
[2] = biological target: T1, Hepatocyte growth factor receptor (Homo sapiens, UniProt P08581); experiment: Inhibition of c-Met
[3] = biological target: Macrophage-stimulating protein receptor (Homo sapiens, UniProt Q04912); experiment: Inhibition of TPR-tagged RON catalytic domain expressed in HEK293 cells; format: cell-based
[4] = biological target: Serine/threonine-protein kinase Chk1 (Homo sapiens) (UniProt O14757); experiment: Inhibition of CHK1; conditions: concentration not given here
Procedure, shortened: (§1)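 Outsourced kinase panel of 23 enzymes (Millipore KinaseProfiler); single test concentration of 0.1 µM; percent inhibition of kinase activity reported.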

[5] = biological target: LIM domain kinase 1 (Homo sapiens) (UniProt P53667); experiment: Inhibition of LIMK1; conditions: concentration not given here; procedure, shortened: as §1
[6] = biological target: Dual specificity mitogen-activated protein kinase kinase 1 (Homo sapiens) (UniProt Q02750); experiment: Inhibition of MEK1; conditions: concentration not given here; procedure, shortened: as §1
[7] = Tmax in rat at 5 mg/kg, po; format: ADME, organism-based; set-up: dose 5 mg/kg, route oral; conditions: in vivo
[8] = biological target: Glycogen synthase kinase-3 beta (Homo sapiens) (UniProt P49841); experiment: Inhibition of GSK3-beta; conditions: concentration not given here; procedure, shortened: as §1
[9] = biological target: RAC-alpha serine/threonine-protein kinase (Homo sapiens) (UniProt P31749); experiment: Inhibition of PKBalpha; conditions: concentration not given here; procedure, shortened: as §1
[10] = biological target: 3-phosphoinositide-dependent protein kinase 1 (Homo sapiens) (UniProt O15530); experiment: Inhibition of PDK1; conditions: concentration not given here
[11] = biological target: Receptor-type tyrosine-protein kinase FLT3 (Homo sapiens) (UniProt P36888); experiment: Inhibition of FLT3; conditions: concentration not given here; procedure, shortened: as §1
[12] = biological target: Tyrosine-protein kinase JAK3 (Homo sapiens) (UniProt P52333); experiment: Inhibition of JAK3; conditions: concentration not given here; procedure, shortened: as §1
[13] = biological target: Mast/stem cell growth factor receptor Kit (Homo sapiens) (UniProt P10721); experiment: Inhibition of cKit; conditions: concentration not given here; procedure, shortened: as §1
[14] = Volume of distribution at steady state in rat at 2.5 mg/kg, iv and 5 mg/kg, po; format: ADME, organism-based; conditions: in vivo, read-out: Vdss
[15] = biological target: Ephrin type-B receptor 4 (Homo sapiens) (UniProt P54760); experiment: Inhibition of EphB4; conditions: concentration not given here; procedure, shortened: as §1
Rattus norvegicus = experiment: Cmax in rat at 5 mg/kg, po; format: ADME, organism-based; set-up: dose 5 mg/kg, route oral; conditions: in vivo
[16] = biological target: Phosphatidylinositol 4,5-bisphosphate 3-kinase catalytic subunit beta isoform (Homo sapiens) (UniProt P42338); experiment: Inhibition of PI3Kbeta; conditions: concentration not given here; procedure, shortened: as §1
[17] = biological target: Proto-oncogene tyrosine-protein kinase receptor Ret (Homo sapiens) (UniProt P07949); experiment: Inhibition of Ret; conditions: concentration not given here; procedure, shortened: as §1
[18] = Clearance in rat at 2.5 mg/kg, iv and 5 mg/kg, po; format: ADME, organism-based; conditions: in vivo
[19] = biological target: Angiopoietin-1 receptor (Homo sapiens) (UniProt Q02763); experiment: Inhibition of Tie2; conditions: concentration not given here; procedure, shortened: as §1
[20] = biological target: Inhibitor of nuclear factor kappa-B kinase subunit beta (Homo sapiens) (UniProt O14920); experiment: Inhibition of IKK-beta; conditions: concentration not given here; procedure, shortened: as §1
[21] = biological target: RAF proto-oncogene serine/threonine-protein kinase (Homo sapiens) (UniProt P04049); experiment: Inhibition of c-Raf; conditions: concentration not given here; procedure, shortened: as §1
[22] = biological target: Serine/threonine-protein kinase haspin (Homo sapiens) (UniProt Q8TF76); experiment: Inhibition of haspin; conditions: concentration not given here; procedure, shortened: as §1
[23] = biological target: T1, Hepatocyte growth factor receptor; experiment: Inhibition of c-Met phosphorylation in human MKN45 cells; format: cell-based, MKN-45
[24] = biological target: Cytoplasmic tyrosine-protein kinase BMX (Homo sapiens) (UniProt P51813); experiment: Inhibition of BMX; conditions: concentration not given here; procedure, shortened: as §1
[25] = Oral bioavailability in rat at 5 mg/kg, po; format: ADME, organism-based; conditions: in vivo
[26] = biological target: ALK tyrosine kinase receptor (Homo sapiens) (UniProt Q9UM73); experiment: Inhibition of ALK; conditions: concentration not given here; procedure, shortened: as §1
[27] = Half life in rat at 2.5 mg/kg, iv; format: ADME, organism-based; set-up: dose 2.5 mg/kg, route intravenous; conditions: in vivo
[28] = biological target: Focal adhesion kinase 1 (Homo sapiens) (UniProt Q05397); experiment: Inhibition of FAK; conditions: concentration not given here; procedure, shortened: as §1
[29] = biological target: Serine/threonine-protein kinase pim-1 (Homo sapiens) (UniProt P11309); experiment: Inhibition of PIM1; conditions: concentration not given here; procedure, shortened: as §1

IC50 [1]: 700 nM
Compound: CN(C)CCN(C)C(=O)c1ccc(-c2cc3nccc(Oc4ccc(NC(=O)c5cnn(-c6ccccc6)c5C(F)(F)F)cc4F)c3s2)cc1

IC50 [1]: 2000 nM
Compound: Cc1c(C(=O)Nc2ccc(Oc3ccnc4cc(-c5cn(C)cn5)sc34)c(F)c2)cnn1-c1ccccc1

IC50 (HCT-116; hct-116): Not Active
IC50 [1]: 10 nM
Compound: Cn1cnc(-c2cc3nccc(Oc4ccc(NC(=O)N5CCN(c6ccccc6)C5=O)cc4F)c3s2)c1

IC50 [1]: 5300 nM
Compound: COCCNC(=O)c1ccc(-c2cc3nccc(Oc4ccc(NC(=O)c5cnn(-c6ccccc6)c5C(F)(F)F)cc4F)c3s2)nc1

IC50 [1]: 1400 nM
Compound: Cn1ccnc1-c1cc2nccc(Oc3ccc(NC(=O)c4cnn(-c5ccccc5)c4C(F)(F)F)cc3F)c2s1

IC50 [1]: 1100 nM
Compound: CS(=O)(=O)CCNCc1ccc(-c2cc3nccc(Oc4ccc(NC(=O)c5cnn(-c6ccccc6)c5C(F)(F)F)cc4F)c3s2)cc1

IC50 [1]: > 2000 nM
Compound: COc1cc2nccc(Oc3ccc(NC(=O)c4cnn(-c5ccccc5)c4C(F)(F)F)cc3F)c2cc1OC

IC50 [1]: 800 nM
IC50 [2]: 180 nM
IC50 [3]: > 1000 nM
Compound: Cn1cnc(-c2cc3nccc(Oc4ccc(NC(=O)c5cnn(-c6ccccc6)c5N)cc4F)c3s2)c1

IC50 [1]: 2500 nM
Compound: CN(C)C(=O)c1ccc(-c2cc3nccc(Oc4ccc(NC(=O)c5cnn(-c6ccccc6)c5C(F)(F)F)cc4F)c3s2)nc1

IC50 [1]: 700 nM
IC50 [2]: 60 nM
IC50 [3]: > 1000 nM
Compound: Cn1cnc(-c2cc3nccc(Oc4ccc(NC(=O)c5cnn(C)c5C(F)(F)F)cc4F)c3s2)c1

IC50 [1]: 1900 nM
Compound: CCCc1c(C(=O)Nc2ccc(Oc3ccnc4cc(-c5cn(C)cn5)sc34)c(F)c2)cnn1-c1ccccc1

inhibition [4]: < 40%
IC50 (HCT-116; Homo sapiens, HCT-116): 80 nM
inhibition [5]: < 40%
inhibition [6]: < 40%
Tmax [7]: 6 h
inhibition [8]: < 40%
inhibition [9]: < 40%
inhibition [10]: < 40%
inhibition [11]: 96%
inhibition [12]: < 40%
inhibition [13]: < 40%
Vd [14]: 2.4 L/kg
inhibition [15]: < 40%
Cmax normalised (Rattus norvegicus): 0.25 µM/mg/kg
inhibition [16]: < 40%
inhibition [17]: < 40%
clearance [18]: 10.5 mL/min/kg
inhibition [19]: < 40%
IC50 [1]: > 10000 nM
inhibition [20]: < 40%
inhibition [21]: < 40%
inhibition [22]: < 40%
IC50 [2]: 150 nM
IC50 [23]: 500 nM
inhibition [24]: < 40%
bioavailability [25]: > 30%
inhibition [26]: < 40%
half-life [27]: 2.7 h
inhibition [28]: < 40%
IC50 [3]: 50 nM
inhibition [29]: < 40%
Compound: Cn1cnc(-c2cc3nccc(Oc4ccc(NC(=O)c5cnn(-c6ccccc6)c5C(F)(F)F)cc4F)c3s2)c1

IC50 [1]: 1000 nM
Compound: CN(C)[C@H]1CCN(C(=O)c2ccc(-c3cc4nccc(Oc5ccc(NC(=O)c6cnn(-c7ccccc7)c6C(F)(F)F)cc5F)c4s3)cc2)C1

IC50 [1]: 1400 nM
Compound: CC(=O)N1CC=C(c2cc3nccc(Oc4ccc(NC(=O)c5cnn(-c6ccccc6)c5C(F)(F)F)cc4F)c3s2)CC1

IC50 [1]: 2500 nM
Compound: COC[C@H](C)N(Cc1ccc(-c2cc3nccc(Oc4ccc(NC(=O)c5cnn(-c6ccccc6)c5C(F)(F)F)cc4F)c3s2)cc1)C(C)=O

IC50 [1]: 1400 nM
Compound: CN(C)C(=O)c1ccc(-c2cc3nccc(Oc4ccc(NC(=O)c5cnn(-c6ccccc6)c5C(F)(F)F)cc4F)c3s2)cc1

IC50 [1]: 1400 nM
Compound: Cn1cnc(-c2cc3nccc(Oc4ccc(NC(=O)c5cnn(-c6ccccc6)c5)cc4F)c3s2)c1

IC50 [1]: 3000 nM
Compound: Cn1cnc(-c2cc3nccc(Oc4ccc(NC(=O)c5cnn(C(C)(C)C)c5C(F)(F)F)cc4F)c3s2)c1

IC50 [1]: > 20000 nM
IC50 [2]: > 15000 nM
IC50 [3]: > 10000 nM
Compound: CNC(=O)c1cc(Oc2ccc(NC(=O)c3cnn(-c4ccccc4)c3C(F)(F)F)cc2F)ccn1

— ChEMBL document CHEMBL1157925, “Identification of a novel series of potent RON receptor tyrosine kinase inhibitors” (Bioorg Med Chem Lett, 2010)
